{"source": "ChEMBL document CHEMBL3804769", "about": "“Antibacterial Diamines Targeting Bacterial Membranes” (J Med Chem, 2016)", "key": {"[1]": {"assay": "Selectivity index, ratio of CC50 for human A549 cells to MIC99 for methicillin-resistant Staphylococcus aureus clinical isolate"}, "[2]": {"test_system": "Staphylococcus aureus", "assay": "Antibacterial activity against methicillin-resistant Staphylococcus aureus clinical isolate at MIC99 after 12 hrs by microbroth dilution method in presence of 10% fetal bovine serum", "assay_type": "functional, organism-based", "in_short": "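Broth microdilution MIC99 run with 10% fetal bovine serum in the medium, after 12 h preincubation of compound with the serum. Plates incubated overnight at 37 °C without shaking. MIC99 taken as the lowest concentration giving complete growth inhibition.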"}, "[3]": {"test_system": "Staphylococcus aureus", "assay": "Potentiation of kanamycin-induced antibacterial activity against Staphylococcus aureus RN4220 ATCC 35556 assessed as reduction in kanamycin MIC99 at 0.5 times MIC99 after 24 hrs by checkerboard assay relative to control", "assay_type": "functional", "in_short": "(§1)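 Checkerboard assay: compound serially diluted along one axis of a 96-well plate and antibiotic along the other, in LB. Each well inoculated with 2 × 10⁴ CFU and incubated 24 h at 37 °C. ΣFIC = FIC A + FIC B, where each FIC is the combination MIC99 divided by the MIC99 of that drug alone.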"}, "[4]": {"test_system": "Escherichia coli", "assay": "Antibacterial activity against Escherichia coli ANS1 incubated overnight by microbroth dilution method", "assay_type": "functional", "in_short": "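Bacteria grown in LB medium. CLSI microbroth dilution in 96-well plates, overnight at 37 °C without shaking. MIC99 taken as the lowest concentration giving complete growth inhibition. Three independent determinations, reported as mean ± SD.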"}, "[5]": {"test_system": "Pseudomonas aeruginosa", "assay": "Bactericidal activity against Pseudomonas aeruginosa PAO1 ATCC 47085 in stationary-phase assessed as reduction in bacterial burden at 4 times MIC99 after 4 hrs by time-kill assay", "assay_type": "functional, organism-based", "in_short": "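Overnight cultures washed and resuspended in PBS, then diluted 100-fold into LB (exponential-phase model) or into 1% PBS (stationary-phase model). Test agent added at 4× MIC99. Incubated at 37 °C with shaking at 200 rpm. CFU counted on LB agar at 0, 2, 4 and 6 h.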"}, "[6]": {"test_system": "Caenorhabditis elegans", "assay": "Toxicity in adult L4/juvenile L1 stages of Caenorhabditis elegans N2 assessed as effect on viable eggs production at 64 ug/ml incubated for 96 hrs measured every 12 hrs", "assay_type": "organism-based", "details": "in vivo", "in_short": "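C. elegans N2 maintained on NGM agar at 22 °C. Compound mixed into molten NGM agar at 64 μg/mL. L4 adults, L1 juveniles and synchronized eggs transferred onto test plates and kept 96 h at 22 °C. Checked every 12 h for death, development and egg production. Gentamicin and […] as controls.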"}, "[7]": {"assay": "Selectivity index, ratio of CC50 for human A549 cells to MIC99 for Staphylococcus aureus RN4220 ATCC 35556", "assay_type": "toxicity, cell-based", "details": "read-out: Selectivity Index", "in_short": "(§2)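 CC50: HEK293T/17 or A549 cells seeded at 10⁴ per well in DMEM with 10% FBS at 37 °C, 5% CO2. After 24 h, wells PBS-washed and serially diluted compound applied for 48 h, with viability read by MTS and CC50 taken by nonlinear regression. MIC99 by CLSI broth microdilution, overnight at 37 °C without shaking, from three independent tests. SI = CC50/MIC99.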"}, "[8]": {"test_system": "Pseudomonas aeruginosa", "assay": "Potentiation of kanamycin-induced antibacterial activity against Pseudomonas aeruginosa PAO1 ATCC 47085 assessed as kanamycin MIC at 0.5 times MIC99 after 24 hrs by checkerboard assay (reference value: 64 ug/ml)", "assay_type": "functional", "details": "PAO1 ATCC 47085, 24 h", "in_short": "as §1"}, "[9]": {"assay": "Selectivity index, ratio of CC50 for HEK293T/17 cells to MIC99 for Staphylococcus aureus RN4220 ATCC 35556", "assay_type": "toxicity, cell-based", "details": "human, read-out: Selectivity Index", "in_short": "as §2"}}, "note": "Active and inactive are the calls of the source. No cut-off for these calls is given here."}
{"smiles": "Cl.Cl.S=C(NCCCNCCCCCNCCCNC(=S)NCC(c1ccccc1)c1ccccc1)NCC(c1ccccc1)c1ccccc1", "values": [{"measurement": "Selectivity Index", "setting": "[1]", "result": 64}, {"measurement": "Activity", "setting": "[2]", "result": "Active"}, {"measurement": "fold change (FC)", "setting": "[3]", "result": 8}, {"measurement": "MIC99", "setting": "[4]", "result": 2, "unit": "mg/L"}, {"measurement": "Activity", "setting": "[5]", "result": "Active"}, {"measurement": "Activity", "setting": "[6]", "result": "Non-toxic"}, {"measurement": "selectivity ratio", "setting": "[7]", "result": 32}, {"measurement": "MIC99", "setting": "[8]", "result": 8, "unit": "mg/L"}, {"measurement": "selectivity ratio", "setting": "[9]", "result": 16}]}
